Laboratory results from ChEMBL document CHEMBL1132958, “Design of monocyclic (1-3) and dicyclic (1-3/4-10) gonadotropin releasing hormone (GnRH) antagonists” (J Med Chem, 2000).

biological target: T1, Gonadotropin-releasing hormone receptor (Rattus norvegicus, UniProt P30969); test: Competitive radioligand binding assay for rat Gonadotropin-releasing hormone receptor cells stably transfected in human HEK293
T1 sequence (P30969 whole entry): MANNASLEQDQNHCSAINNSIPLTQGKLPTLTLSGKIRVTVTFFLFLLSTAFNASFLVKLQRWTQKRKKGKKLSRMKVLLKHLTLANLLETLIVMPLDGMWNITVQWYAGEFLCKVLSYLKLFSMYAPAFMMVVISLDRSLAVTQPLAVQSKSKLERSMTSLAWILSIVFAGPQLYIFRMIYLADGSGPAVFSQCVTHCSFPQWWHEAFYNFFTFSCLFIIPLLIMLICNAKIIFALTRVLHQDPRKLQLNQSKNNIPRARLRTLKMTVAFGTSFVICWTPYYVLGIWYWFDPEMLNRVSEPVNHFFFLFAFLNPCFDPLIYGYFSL
Outline: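 Membranes from HEK-293 cells stably expressing rat GnRH receptor (5% sucrose homogenate; nuclei removed at 3000g, membranes pelleted at 20000g, 4 °C), 7 µg protein in 10 mM Hepes pH 7.5, 150 mM NaCl, 0.1% BSA. Competitor at varying concentrations vs des-Gly10-[125I-Tyr5,DAla6,NMeLeu7,Pro9-NHEt]GnRH (~100 000 cpm), 90 min; PEI-coated GF/C filtration, PBS wash, γ counting. Ki by nonlinear least-squares fit; ≥3 independent experiments, mean ± SEM.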

Ki [nM]	Compound
31	CC(=O)N[C@H]1CC(=O)NC[C@@H](C(=O)N[C@@H](CO)C(=O)N[C@@H](Cc2ccc(O)cc2)C(=O)N[C@H](Cc2ccc3ccccc3c2)C(=O)N[C@@H](CC(C)C)C(=O)N[C@@H](CCCN=C(N)N)C(=O)N2CCC[C@H]2C(=O)N[C@H](C)C(N)=O)NC(=O)[C@@H](Cc2ccc(Cl)cc2)NC1=O
0.82	CC(=O)N[C@@H]1CC(=O)NCCCC[C@H](C(=O)N[C@@H](CO)C(=O)N[C@@H](Cc2ccc(O)cc2)C(=O)N[C@H](Cc2ccc3ccccc3c2)C(=O)N[C@@H](CC(C)C)C(=O)N[C@@H](CCCN=C(N)N)C(=O)N2CCC[C@H]2C(=O)N[C@H](C)C(N)=O)NC(=O)[C@@H](Cc2ccc(Cl)cc2)NC1=O
350	CC(=O)N[C@@H]1CC(=O)N[C@@H](C)C(=O)NCCC[C@H](C(=O)N[C@@H](CO)C(=O)N[C@@H](Cc2ccc(O)cc2)C(=O)N[C@H](CCCN=C(N)N)C(=O)N[C@@H](CC(C)C)C(=O)N[C@@H](CCCN=C(N)N)C(=O)N2CCC[C@H]2C(=O)N[C@H](C)C(N)=O)NC(=O)[C@@H](Cc2ccc(Cl)cc2)NC1=O
1.7	CC(=O)N[C@@H]1CNC(=O)C[C@H](C(=O)N[C@@H](CO)C(=O)N[C@@H](Cc2ccc(O)cc2)C(=O)N[C@H](Cc2ccc3ccccc3c2)C(=O)N[C@@H](CC(C)C)C(=O)N[C@@H](CCCN=C(N)N)C(=O)N2CCC[C@H]2C(=O)N[C@H](C)C(N)=O)NC(=O)[C@@H](Cc2ccc(Cl)cc2)NC1=O
1.6	CC(=O)N[C@@H]1CC(=O)NCCC[C@H](C(=O)N[C@@H](CO)C(=O)N[C@@H](Cc2ccc(O)cc2)C(=O)N[C@H](Cc2ccc3ccccc3c2)C(=O)N[C@@H](CC(C)C)C(=O)N[C@@H](CCCN=C(N)N)C(=O)N2CCC[C@H]2C(=O)N[C@H](C)C(N)=O)NC(=O)[C@@H](Cc2ccc(Cl)cc2)NC1=O
2.4	CC(=O)N[C@@H]1CC(=O)N[C@H](C)C(=O)NCCC[C@H](C(=O)N[C@@H](CO)C(=O)N[C@@H](Cc2ccc(O)cc2)C(=O)N[C@H](Cc2ccc3ccccc3c2)C(=O)N[C@@H](CC(C)C)C(=O)N[C@@H](CCCN=C(N)N)C(=O)N2CCC[C@H]2C(=O)N[C@H](C)C(N)=O)NC(=O)[C@@H](Cc2ccc(Cl)cc2)NC1=O
0.18	CC(=O)N[C@@H]1CC(=O)NCCCC(=O)NC[C@H](C(=O)N[C@@H](CO)C(=O)N[C@@H](Cc2ccc(O)cc2)C(=O)N[C@H](Cc2ccc3ccccc3c2)C(=O)N[C@@H](CC(C)C)C(=O)N[C@@H](CCCN=C(N)N)C(=O)N2CCC[C@H]2C(=O)N[C@H](C)C(N)=O)NC(=O)[C@@H](Cc2ccc(Cl)cc2)NC1=O
1.5	CC(=O)N[C@@H]1CCC(=O)NCC(=O)NCCCC[C@H](C(=O)N[C@@H](CO)C(=O)N[C@@H](Cc2ccc(O)cc2)C(=O)N[C@H](Cc2ccc3ccccc3c2)C(=O)N[C@@H](CC(C)C)C(=O)N[C@@H](CCCN=C(N)N)C(=O)N2CCC[C@H]2C(=O)N[C@H](C)C(N)=O)NC(=O)[C@@H](Cc2ccc(Cl)cc2)NC1=O
0.35	CC(=O)N[C@@H]1CC(=O)NCCC(=O)NC[C@H](C(=O)N[C@@H](CO)C(=O)N[C@@H](Cc2ccc(O)cc2)C(=O)N[C@H](Cc2ccc3ccccc3c2)C(=O)N[C@@H](CC(C)C)C(=O)N[C@@H](CCCN=C(N)N)C(=O)N2CCC[C@H]2C(=O)N[C@H](C)C(N)=O)NC(=O)[C@@H](Cc2ccc(Cl)cc2)NC1=O
3.3	CC(=O)N[C@@H]1CC(=O)N[C@@H](C)C(=O)NCCC[C@H](C(=O)N[C@@H](CO)C(=O)N[C@@H](Cc2ccc(O)cc2)C(=O)N[C@H](Cc2ccc3ccccc3c2)C(=O)N[C@@H](CC(C)C)C(=O)N[C@@H](CCCN=C(N)N)C(=O)N2CCC[C@H]2C(=O)N[C@H](C)C(N)=O)NC(=O)[C@@H](Cc2ccc(Cl)cc2)NC1=O
0.17	CC(=O)N[C@@H]1CC(=O)NCCC(=O)NCCC[C@H](C(=O)N[C@@H](CO)C(=O)N[C@@H](Cc2ccc(O)cc2)C(=O)N[C@H](Cc2ccc3ccccc3c2)C(=O)N[C@@H](CC(C)C)C(=O)N[C@@H](CCCN=C(N)N)C(=O)N2CCC[C@H]2C(=O)N[C@H](C)C(N)=O)NC(=O)[C@@H](Cc2ccc(Cl)cc2)NC1=O
20.3	CC(=O)N[C@@H]1CCC(=O)NCC(=O)NCC[C@H](C(=O)N[C@@H](CO)C(=O)N[C@@H](Cc2ccc(O)cc2)C(=O)N[C@H](Cc2ccc3ccccc3c2)C(=O)N[C@@H](CC(C)C)C(=O)N[C@@H](CCCN=C(N)N)C(=O)N2CCC[C@H]2C(=O)N[C@H](C)C(N)=O)NC(=O)[C@@H](Cc2ccc(Cl)cc2)NC1=O
0.7	CC(=O)N[C@@H]1CC(=O)NCC(=O)NCC[C@H](C(=O)N[C@@H](CO)C(=O)N[C@@H](Cc2ccc(O)cc2)C(=O)N[C@H](Cc2ccc3ccccc3c2)C(=O)N[C@@H](CC(C)C)C(=O)N[C@@H](CCCN=C(N)N)C(=O)N2CCC[C@H]2C(=O)N[C@H](C)C(N)=O)NC(=O)[C@@H](Cc2ccc(Cl)cc2)NC1=O
2.2	CC(=O)N[C@@H]1CCC(=O)NCCC(=O)NCCCC[C@H](C(=O)N[C@@H](CO)C(=O)N[C@@H](Cc2ccc(O)cc2)C(=O)N[C@H](Cc2ccc3ccccc3c2)C(=O)N[C@@H](CC(C)C)C(=O)N[C@@H](CCCN=C(N)N)C(=O)N2CCC[C@H]2C(=O)N[C@H](C)C(N)=O)NC(=O)[C@@H](Cc2ccc(Cl)cc2)NC1=O
0.34	CC(=O)N[C@@H]1CC(=O)NCC(=O)NCCC[C@H](C(=O)N[C@@H](CO)C(=O)N[C@@H](Cc2ccc(O)cc2)C(=O)N[C@H](Cc2ccc3ccccc3c2)C(=O)N[C@@H](CC(C)C)C(=O)N[C@@H](CCCN=C(N)N)C(=O)N2CCC[C@H]2C(=O)N[C@H](C)C(N)=O)NC(=O)[C@@H](Cc2ccc(Cl)cc2)NC1=O
0.47	CC(=O)N[C@@H]1CCC(=O)NCCCC[C@H](C(=O)N[C@@H](CO)C(=O)N[C@@H](Cc2ccc(O)cc2)C(=O)N[C@H](Cc2ccc3ccccc3c2)C(=O)N[C@@H](CC(C)C)C(=O)N[C@@H](CCCN=C(N)N)C(=O)N2CCC[C@H]2C(=O)N[C@H](C)C(N)=O)NC(=O)[C@@H](Cc2ccc(Cl)cc2)NC1=O
1.8	CC(=O)N[C@@H]1CC(=O)N[C@@H](C)C(=O)NCC[C@H](C(=O)N[C@@H](CO)C(=O)N[C@@H](Cc2ccc(O)cc2)C(=O)N[C@H](Cc2ccc3ccccc3c2)C(=O)N[C@@H](CC(C)C)C(=O)N[C@@H](CCCN=C(N)N)C(=O)N2CCC[C@H]2C(=O)N[C@H](C)C(N)=O)NC(=O)[C@@H](Cc2ccc(Cl)cc2)NC1=O
4.6	CC(=O)N[C@@H]1CCC(=O)NCCCC[C@H](C(=O)N[C@H]2CC(=O)NC[C@@H](C(N)=O)NC(=O)[C@@H]3CCCN3C(=O)[C@@H]3CCCCNC(=O)CC[C@H](NC2=O)C(=O)N[C@H](Cc2ccc4ccccc4c2)C(=O)N[C@@H](CC(C)C)C(=O)N3)NC(=O)[C@@H](Cc2ccc(Cl)cc2)NC1=O
1.2	CC(=O)N[C@@H]1CC(=O)NCCCC[C@H](C(=O)N[C@H]2CC(=O)NC[C@@H](C(N)=O)NC(=O)[C@@H]3CCCN3C(=O)[C@H](CCCN=C(N)N)NC(=O)[C@H](CC(C)C)NC(=O)[C@@H](Cc3ccc4ccccc4c3)NC(=O)[C@H](Cc3ccc(O)cc3)NC2=O)NC(=O)[C@@H](Cc2ccc(Cl)cc2)NC1=O
4.2	CC(=O)N[C@@H]1CCC(=O)NCC(=O)NCCC[C@H](C(=O)N[C@@H](CO)C(=O)N[C@@H](Cc2ccc(O)cc2)C(=O)N[C@H](Cc2ccc3ccccc3c2)C(=O)N[C@@H](CC(C)C)C(=O)N[C@@H](CCCN=C(N)N)C(=O)N2CCC[C@H]2C(=O)N[C@H](C)C(N)=O)NC(=O)[C@@H](Cc2ccc(Cl)cc2)NC1=O
0.57	CC(=O)N[C@@H]1CC(=O)N[C@H](C)C(=O)NCC[C@H](C(=O)N[C@@H](CO)C(=O)N[C@@H](Cc2ccc(O)cc2)C(=O)N[C@H](Cc2ccc3ccccc3c2)C(=O)N[C@@H](CC(C)C)C(=O)N[C@@H](CCCN=C(N)N)C(=O)N2CCC[C@H]2C(=O)N[C@H](C)C(N)=O)NC(=O)[C@@H](Cc2ccc(Cl)cc2)NC1=O
